Test results published in ChEMBL document CHEMBL1129325, “Ureido-based peptidomimetic inhibitor of herpes simplex virus ribonucleotide reductase: an investigation of inhibitor bioactive conformation” (J Med Chem, 1996).
pIC50: −log10 of the molar value. Numbered stars: 1 amine (or outer) side, 2 acyl side, 3 side chain; on linkers, the order of the positions; unused ones are H or OH. Square brackets hold non-standard residues; d marks the D form. Peptide text beside a SMILES is read from it. * marks the point of attachment. Hydrocinnamoyl = O=C(CCc1ccccc1)*; Butanoyl(2-Et) = CCC(CC)C(=O)*; Tle = CC(C)(C)[C@H](N)C(=O)O; Pip = O=C(O)[C@@H]1CCCCN1; NH(3-pentyl) = CCC(CC)N*; Pyrrolidide = C1CCN(*)C1; CO = O=C([*:1])[*:2]; X2 = CCC(CC)CC(=O)*; X3 = CCC(CC)OC(=O)*; X1 = CCCC(CCC)N*; NHiPr = CC(C)N*

biological target: T1, Ribonucleoside-diphosphate reductase large subunit (Herpes simplex virus (type 1 / strain 17), UniProt P08543); experiment: Inhibitory activity against Herpes simplex virus (HSV) ribonucleotide reductase (RR)
T1 sequence (P08543 whole entry): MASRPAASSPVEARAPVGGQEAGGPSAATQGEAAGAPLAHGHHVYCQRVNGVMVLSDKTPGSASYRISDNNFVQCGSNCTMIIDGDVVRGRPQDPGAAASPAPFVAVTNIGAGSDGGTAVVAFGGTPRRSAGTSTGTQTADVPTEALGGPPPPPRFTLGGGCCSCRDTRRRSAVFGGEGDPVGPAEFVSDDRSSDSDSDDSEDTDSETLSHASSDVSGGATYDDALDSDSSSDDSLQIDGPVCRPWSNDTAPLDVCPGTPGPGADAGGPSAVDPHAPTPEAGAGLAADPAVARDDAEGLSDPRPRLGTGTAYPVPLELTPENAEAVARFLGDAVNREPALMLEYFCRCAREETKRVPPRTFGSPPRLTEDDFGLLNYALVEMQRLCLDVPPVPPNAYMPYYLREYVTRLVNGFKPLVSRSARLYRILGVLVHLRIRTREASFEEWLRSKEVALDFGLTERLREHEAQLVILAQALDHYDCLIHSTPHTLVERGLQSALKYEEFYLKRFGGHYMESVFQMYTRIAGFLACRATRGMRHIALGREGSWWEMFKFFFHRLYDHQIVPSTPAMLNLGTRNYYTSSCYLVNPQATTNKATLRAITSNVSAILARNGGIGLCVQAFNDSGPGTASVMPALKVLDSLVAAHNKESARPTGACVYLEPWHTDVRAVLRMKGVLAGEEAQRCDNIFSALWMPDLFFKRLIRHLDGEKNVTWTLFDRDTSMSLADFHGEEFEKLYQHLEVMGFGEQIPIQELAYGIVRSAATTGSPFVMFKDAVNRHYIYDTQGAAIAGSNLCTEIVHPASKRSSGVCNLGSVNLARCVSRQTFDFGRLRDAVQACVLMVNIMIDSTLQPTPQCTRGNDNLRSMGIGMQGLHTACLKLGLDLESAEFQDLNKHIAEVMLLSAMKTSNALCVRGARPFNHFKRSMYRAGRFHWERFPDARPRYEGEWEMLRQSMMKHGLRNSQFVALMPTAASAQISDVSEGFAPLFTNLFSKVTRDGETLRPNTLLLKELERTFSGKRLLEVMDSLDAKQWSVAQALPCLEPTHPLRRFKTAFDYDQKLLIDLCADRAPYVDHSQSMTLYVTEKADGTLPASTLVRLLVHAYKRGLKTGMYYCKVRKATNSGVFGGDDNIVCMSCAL
Outline: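 Radioligand binding assay for HSV ribonucleotide reductase subunit association, run per a previously published protocol. IC50 taken as the mean of at least four separate determinations, with standard deviation reported.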

Structure (SMILES)	pIC50
CCC(CC)NC(=O)N[C@H](C(=O)N1CCCC(C(=O)N2CCCC2)C1C(=O)N[C@@H](CC(=O)O)C(=O)N[C@@H](CC(C)C)C(=O)O)C(C)(C)C (stereo in doubt; 17)	5.52
CCCC(CCC)NC(=O)N[C@H](C(=O)N[C@@H](CC(=O)N1CCCC1)C(=O)N[C@@H](CC(=O)O)C(=O)N[C@@H](CC(C)C)C(=O)O)C(C)C ({X1-CO}-VD(Pyrrolidide)DL-OH)	8.15
CNC(=O)N[C@H](C(=O)N[C@@H](CC(=O)N1CCCC1)C(=O)N[C@@H](CC(=O)O)C(=O)N[C@@H](CC(C)C)C(=O)O)C(C)C ({NHMe-CO}-VD(Pyrrolidide)DL-OH)	4.38
CCC(CC)OC(=O)N[C@H](C(=O)N[C@@H](CC(=O)N1CCCC1)C(=O)N[C@@H](CC(=O)O)C(=O)N[C@@H](CC(C)C)C(=O)O)C(C)(C)C (X3-[Tle]D(Pyrrolidide)DL-OH)	6.20
CCC(CC)NC(=O)NC1CCN([C@@H](CC(=O)N2CCCC2)C(=O)N[C@@H](CC(=O)O)C(=O)N[C@@H](CC(C)C)C(=O)O)C1=O (stereo partly drawn)	6.10
CC(=O)N[C@H](C(=O)N[C@H](C(=O)N[C@@H](CC(=O)N1CCCC1)C(=O)N[C@@H](CC(=O)O)C(=O)N[C@@H](CC(C)C)C(=O)O)C(C)C)C(C)C (Ac-VVD(Pyrrolidide)DL-OH)	6.06
CCC(CC)NC(=O)N[C@H](C(=O)N1CCCC(C(=O)NC)C1C(=O)N[C@@H](CC(=O)O)C(=O)N[C@@H](CC(C)C)C(=O)O)C(C)(C)C (stereo partly drawn)	8.00
CCC(CC)NC(=O)N[C@H](C(=O)N[C@@H](CC(=O)N1CCCC1)C(=O)N[C@@H](CC(=O)O)C(=O)N[C@@H](CC(C)C)C(=O)O)C(C)C ({NH(3-pentyl)-CO}-VD(Pyrrolidide)DL-OH)	7.82
CCC(CC)NC(=O)N[C@@H](C)C(=O)N[C@@H](CC(=O)N1CCCC1)C(=O)N[C@@H](CC(=O)O)C(=O)N[C@@H](CC(C)C)C(=O)O ({NH(3-pentyl)-CO}-AD(Pyrrolidide)DL-OH)	4.39
CCC(CC)NC(=O)C[C@H](C(=O)N[C@@H](CC(=O)N1CCCC1)C(=O)N[C@@H](CC(=O)O)C(=O)N[C@@H](CC(C)C)C(=O)O)C(C)(C)C	8.30
CCC(CC)NC(=O)N[C@H](C(=O)N1CCCC(C(=O)N2CCCC2)C1C(=O)N[C@@H](CC(=O)O)C(=O)N[C@@H](CC(C)C)C(=O)O)C(C)(C)C (stereo in doubt; 16)	7.49
CCC(CC)NC(=O)N[C@H](C(=O)N1CCCC[C@H]1C(=O)N[C@@H](CC(=O)O)C(=O)N[C@@H](CC(C)C)C(=O)O)C(C)(C)C ({NH(3-pentyl)-CO}-[Tle][Pip]DL-OH)	3.12
CCC(CC)NC(=O)N[C@H](C(=O)N1CCC[C@H]1C(=O)N[C@@H](CC(=O)O)C(=O)N[C@@H](CC(C)C)C(=O)O)C(C)(C)C ({NH(3-pentyl)-CO}-[Tle]PDL-OH)	4.00
CCC(CC)NC(=O)N[C@H](C(=O)N[C@@H](CC(=O)N1CCCC1)C(=O)N[C@@H](CC(=O)O)C(=O)N[C@@H](CC(C)C)C(=O)O)C(C)(C)C ({NH(3-pentyl)-CO}-[Tle]D(Pyrrolidide)DL-OH)	8.52
CCC(CC)CC(=O)N[C@H](C(=O)N[C@@H](CC(=O)N1CCCC1)C(=O)N[C@@H](CC(=O)O)C(=O)N[C@@H](CC(C)C)C(=O)O)C(C)(C)C (X2-[Tle]D(Pyrrolidide)DL-OH)	6.85
CCC(CC)NC(=O)N[C@H](C(=O)N1CCC(C(=O)N2CCCC2)[C@H]1C(=O)N[C@@H](CC(=O)O)C(=O)N[C@@H](CC(C)C)C(=O)O)C(C)(C)C (stereo partly drawn)	6.97
CCC(CC)NC(=O)N[C@H](C(=O)N[C@@H](C)C(=O)N[C@@H](CC(=O)O)C(=O)N[C@@H](CC(C)C)C(=O)O)C(C)(C)C ({NH(3-pentyl)-CO}-[Tle]ADL-OH)	3.96
CCC(CC)NC(=O)NCC(=O)N[C@@H](CC(=O)N1CCCC1)C(=O)N[C@@H](CC(=O)O)C(=O)N[C@@H](CC(C)C)C(=O)O ({NH(3-pentyl)-CO}-GD(Pyrrolidide)DL-OH)	6.17
CCC(CC)NC(=O)N[C@H](C(=O)N[C@@H](CC(=O)NC)C(=O)N[C@@H](CC(=O)O)C(=O)N[C@@H](CC(C)C)C(=O)O)C(C)(C)C ({NH(3-pentyl)-CO}-[Tle]D(NHMe)DL-OH)	7.46
CCC(CC)NC(=O)NC1CCCN([C@@H](CC(=O)N2CCCC2)C(=O)N[C@@H](CC(=O)O)C(=O)N[C@@H](CC(C)C)C(=O)O)C1=O (stereo partly drawn)	6.62
CCC(CC)C(=O)N[C@H](C(=O)N[C@@H](CC(=O)N1CCCC1)C(=O)N[C@@H](CC(=O)O)C(=O)N[C@@H](CC(C)C)C(=O)O)C(C)C ({Butanoyl(2-Et)}-VD(Pyrrolidide)DL-OH)	6.07
CC(C)C[C@H](NC(=O)[C@H](CC(=O)O)NC(=O)[C@H](CC(=O)N1CCCC1)NC(=O)[C@@H](NC(=O)[C@@H](NC(=O)CCc1ccccc1)C(C)C)C(C)C)C(=O)O (Hydrocinnamoyl-VVD(Pyrrolidide)DL-OH)	7.62
CC(C)C[C@H](NC(=O)[C@H](CC(=O)O)NC(=O)[C@H](CC(=O)N1CCCC1)NC(=O)[C@@H](NC(=O)NC(C)C)C(C)C)C(=O)O ({NHiPr-CO}-VD(Pyrrolidide)DL-OH)	6.36
